Some results are limits rather than exact numbers.

The values below come from ChEMBL document CHEMBL4811250, “Discovery and Optimization of 2H-1λ2-Pyridin-2-one Inhibitors of Mutant Isocitrate Dehydrogenase 1 for the Treatment of Cancer” (J Med Chem, 2021).

In series [1] the target is Isocitrate dehydrogenase [NADP] cytoplasmic (Homo sapiens, UniProt O75874, R132C). Kind of series: Inhibition of IDH1 R132C mutant (unknown origin) assessed as reduction in NADPH consumption using alpha-KG as substrate incubated for 5 mins by diaphorase/resazurin-coupled system. (In general: The colour change of resazurin is a common sign of viable cells or microbes.)

A short description of series [2]: Permeability of compound at pH 7.4 by PAMPA assay. It is filed as ADME. The conditions noted are these: read-out: permeability. A digest of the protocol:
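Stirring double-sink PAMPA using a lipid/dodecane membrane tuned for GI passive permeability, pH 7.4 on donor and acceptor sides. Compound at 0.05 mM (0.5% DMSO), 30 min permeation at room temperature with donor stirring. Donor and acceptor concentrations read by UV plate reader.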
(PAMPA measures passive passage across an artificial lipid membrane.)

Series [3] deals with Isocitrate dehydrogenase [NADP] cytoplasmic (Homo sapiens, UniProt O75874, R132H). Kind of series: Inhibition of IDH1 R132H mutant (unknown origin) assessed as reduction in NADPH consumption using alpha-KG as substrate incubated for 5 mins by diaphorase/resazurin-coupled system.
Series [4] in a line: Metabolic stability in rat liver microsomes assessed as half life incubated for 15 mins by high resolution LC/MS analysis. The conditions noted are these: 0.25 h. It is filed as ADME, Microsome. A digest of the protocol:
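Rat liver microsomes (0.5 mg/mL protein) with 1.0 μM compound and NADPH regenerating system in 100 mM phosphate pH 7.4, 15 min at 37 °C. Quenched with acetonitrile containing albendazole internal standard. Percent remaining measured by high-resolution LC/MS.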
In general terms: Microsomes from liver hold many membrane-bound enzymes, among them those of drug oxidation.

Series [5] has as its system Isocitrate dehydrogenase [NADP] cytoplasmic (Homo sapiens), O75874 [R132H]. Kind of series: Inhibition of IDH1 R132H mutant (unknown origin) expressed in human U87 cells assessed as R-2-hydroxyglutarate production at 500 nM after 48 hrs by LC-MS analysis. Type of series: cell-based. On the set-up: scale not given: the % may be the effect or the level left. A digest of the protocol:
(§1)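 U87-R132H cells (8000/well, DMEM high glucose, 10% FBS) were seeded, cultured overnight at 37 °C and 5% CO2, then given compound or DMSO. After 48 h, 2-HG secreted into the medium was measured by RapidFire LC-MS. Cell viability was checked by CellTiter-Glo.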

The test system is the same in series [6]. Kind of series: Inhibition of IDH1 R132H mutant (unknown origin) expressed in human U87 cells assessed as R-2-hydroxyglutarate production at 100 nM after 48 hrs by LC-MS analysis. Type of series: cell-based. Details: scale not given: the % may be the effect or the level left. A digest of the protocol:
as §1

Series [7] can be described thus: Kinetic solubility of the compound in pH 7.4 phosphate buffer measured after 6 hrs by UV spectroscopy. Type of series: physicochemical. The conditions noted are these: read-out: Kinetic_solubility.
In series [8] the test system is Isocitrate dehydrogenase [NADP] cytoplasmic (Homo sapiens), O75874 [R132C]. Kind of series: Inhibition of IDH1 R132C mutant (unknown origin) assessed as reduction in NADPH consumption using alpha-KG as substrate at 38 uM incubated for 5 mins by diaphorase/resazurin-coupled system relative to control.
Series [9] deals with Isocitrate dehydrogenase [NADP] cytoplasmic (Homo sapiens), O75874 [R132H]. Kind of series: Inhibition of IDH1 R132H mutant (unknown origin) assessed as reduction in NADPH consumption using alpha-KG as substrate at 38 uM incubated for 5 mins by diaphorase/resazurin-coupled system relative to control.
Isocitrate dehydrogenase [NADP] cytoplasmic (Homo sapiens), O75874 [R132H], sequence (O75874 whole entry R132H): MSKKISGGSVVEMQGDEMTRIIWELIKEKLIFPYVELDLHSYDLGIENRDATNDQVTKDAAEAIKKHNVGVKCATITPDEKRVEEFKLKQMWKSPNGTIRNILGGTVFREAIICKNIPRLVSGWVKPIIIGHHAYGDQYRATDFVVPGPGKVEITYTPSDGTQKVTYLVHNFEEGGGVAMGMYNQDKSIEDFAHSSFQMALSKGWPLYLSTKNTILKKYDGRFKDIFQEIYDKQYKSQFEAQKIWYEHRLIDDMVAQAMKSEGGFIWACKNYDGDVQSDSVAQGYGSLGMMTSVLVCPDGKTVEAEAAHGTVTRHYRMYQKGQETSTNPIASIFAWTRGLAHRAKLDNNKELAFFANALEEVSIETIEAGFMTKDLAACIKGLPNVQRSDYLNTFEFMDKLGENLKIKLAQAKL

Isocitrate dehydrogenase [NADP] cytoplasmic (Homo sapiens), O75874 [R132C], sequence (O75874 whole entry R132C): as the sequence (O75874 whole entry R132H) above, with H132C counted along it
Isocitrate dehydrogenase [NADP] cytoplasmic (Homo sapiens, UniProt O75874, R132H), sequence (O75874 2-414 R132H limits assumed): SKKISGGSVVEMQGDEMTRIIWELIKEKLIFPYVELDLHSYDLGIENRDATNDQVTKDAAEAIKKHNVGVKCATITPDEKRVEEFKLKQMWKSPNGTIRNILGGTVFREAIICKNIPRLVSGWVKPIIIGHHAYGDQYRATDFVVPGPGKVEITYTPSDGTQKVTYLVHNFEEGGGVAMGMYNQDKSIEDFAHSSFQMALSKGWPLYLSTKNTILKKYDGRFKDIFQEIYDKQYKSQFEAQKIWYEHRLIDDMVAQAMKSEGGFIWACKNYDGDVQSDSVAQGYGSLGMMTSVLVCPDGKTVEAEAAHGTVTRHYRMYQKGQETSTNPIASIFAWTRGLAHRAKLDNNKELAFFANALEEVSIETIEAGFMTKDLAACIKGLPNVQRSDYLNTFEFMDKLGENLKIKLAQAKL
Isocitrate dehydrogenase [NADP] cytoplasmic (Homo sapiens, UniProt O75874, R132C), sequence (O75874 2-414 R132C limits assumed): as the sequence (O75874 2-414 R132H limits assumed) above, with H131C counted along it

By IC50 is commonly meant the point on the concentration scale where inhibition reaches its midpoint. Turning to `CCc1cccc(CC)c1-n1c(C=C(C)C)c(C(=O)N2C3CCC2CNC3)cc(-c2nc(-c3ccc(Cl)cc3)cs2)c1=O`, the results for the IC50 in [1] and in series [3] were 47 nM and 62 nM, respectively. In series [2], the Papp was determined as 99 ×10⁻⁶ cm/s. The t1/2 in series [4] was 9 min. For the same molecule, the Activity in [5] is 18%; in series [6], 32%. The solubility kinetic at 6 h in series [7] was less than 1 µg/mL.
`CCc1cccc(CC)c1-n1c(C=C(C)C)c(C(=O)N2CCNCC2C)cc(-c2nc(-c3ccc(Cl)cc3)cs2)c1=O` (stereo not drawn): the IC50 in series [1] is 53 nM; in series [3] it was 39 nM. Besides, the Papp in [2] amounted to 40 ×10⁻⁶ cm/s. For the same molecule, the t1/2 in [4] is 17 min. Besides, the Activity in [5] stood at 11%; in [6] it was 14%. Further, in series [7], the solubility kinetic at 6 h was less than 1 µg/mL.
With `CCc1cccc(CC)c1-n1c(C=C(C)C)c(C(=O)N2CCNC(C)C2)cc(-c2nc(-c3ccc(Cl)cc3)cs2)c1=O` (stereo not drawn), the results for the IC50 in series [1] and in series [3] were 46 nM and 44 nM, respectively. In addition, the Activity in series [5] worked out at 8%; in series [6] it was 11%.
By inhibition is commonly meant the drop in the measured response relative to a control, in per cent. As to `CCc1cccc(CC)c1-n1c(C)c(C(=O)NCCNC)cc(-c2nc(-c3ccc(Cl)cc3)cs2)c1=O`, the IC50 turned out to be 320 nM in series [1] and 870 nM in [3]. In addition, the inhibition in [8] worked out at 96%; in series [9], 101%.
The matching figures for `CCc1cccc(CC)c1-n1c(CCOC)c(C(=O)N2CCNCC2)cc(-c2nc(-c3ccc(Cl)cc3)cs2)c1=O`: 340 nM, 140 nM, 92% and 102%.
Turning to `CCc1cccc(CC)c1-n1c(C)c(C(=O)N2CCN(C)CC2)cc(-c2nc(-c3ccc(Cl)cc3)cs2)c1=O`, the IC50 in [1] came to 1200 nM; in series [3], 2900 nM. The inhibition in [8] is 86%; in [9], 88%.
Take `CCOc1ccc(OCC)c(-n2c3c(cc(-c4nc(-c5ccc(Cl)cc5)cs4)c2=O)C(=O)CC(C)(C)C3)c1`: the IC50 in [1] was 64 nM; in series [3], 160 nM. Moreover, the inhibition in series [8] was found to be 75%; in series [9] it was 85%.
In the case of `CCc1cccc(CC)c1-n1c(CC2CCNC2)c(C(=O)N2CCNCC2)cc(-c2nc(-c3ccc(Cl)cc3)cs2)c1=O` (stereo not drawn), the Papp in series [2] was determined as 24 ×10⁻⁶ cm/s. Moreover, the IC50 in series [3] was determined as 10000 nM. Besides, the inhibition in series [8] stood at 52%; in series [9] it was 81%. Besides, the t1/2 in series [4] came to 7 min. Also, the solubility kinetic at 6 h in [7] was less than 1 µg/mL.
Consider `CCc1cccc(CC)c1-n1c(CCC(F)(F)F)c(C(=O)N2CCNCC2)cc(-c2nc(-c3ccc(Cl)cc3)cs2)c1=O`, for which the IC50 was 600 nM in series [1] and 240 nM in series [3]. The inhibition in series [8] was found to be 82%; in series [9], 101%.
For the molecule `CCOc1cccc(OCC)c1-n1c2c(cc(-c3nc(-c4ccc(Cl)cc4)cs3)c1=O)C(=O)CC(C)(C)C2`, the IC50 in series [1] worked out at 160 nM; in series [3], 390 nM. Besides, the inhibition stood at 86% in series [8] and 76% in [9].
As to `COc1ncccc1-n1c2c(cc(-c3nc(-c4ccc(Cl)cc4)cs3)c1=O)C(=O)CC(C)(C)C2`, the IC50 in series [1] was 1300 nM; in series [3], 1000 nM. Also, the inhibition in [8] was determined as 80%; in series [9], 97%.
For `CCc1cccc(CC)c1-n1c(C)c(C(=O)N(C)C)cc(-c2nc(-c3ccc(Cl)cc3)cs2)c1=O`, the results for the 50% inhibitory concentration (IC50) in series [1] and in [3] were 2000 nM and 1200 nM, respectively. The results for the inhibition in series [8] and in [9] were 86% and 98%, respectively.
Taken in the same sequence, the figures for `CCc1cccc(CC)c1-n1c(C)c(C(=O)NCC(=O)O)cc(-c2nc(-c3ccc(Cl)cc3)cs2)c1=O` were 11000 nM, 1200 nM, 87% and 106%.
Taken in the same sequence, the figures for `CCc1cccc(CC)c1-n1c(C)c(C(=O)NCCCNC)cc(-c2nc(-c3ccc(Cl)cc3)cs2)c1=O` were 910 nM, 1000 nM, 95% and 104%.
On to `CCCc1c(C(=O)N2CCNCC2)cc(-c2nc(-c3ccc(Cl)cc3)cs2)c(=O)n1-c1c(CC)cccc1CC`, for which the IC50 worked out at 100 nM in series [1] and 75 nM in series [3]. The Papp in series [2] turned out to be 134 ×10⁻⁶ cm/s. For the same molecule, the inhibition in [8] worked out at 82%; in series [9], 97%. In series [4], the t1/2 is 27 min. Moreover, in [7], the solubility kinetic at 6 h is less than 1 µg/mL.
As for `CCc1cccc(CC)c1-n1c(C)c(C(=O)NCC(N)=O)cc(-c2nc(-c3ccc(Cl)cc3)cs2)c1=O`, the values for the IC50 in series [1] and in series [3] were 3800 nM and 1600 nM, respectively. For the same molecule, the inhibition is 77% in series [8] and 105% in series [9].
The matching figures for `CC(C)Oc1ccccc1-n1c2c(cc(-c3nc(-c4ccc(Cl)cc4)cs3)c1=O)C(=O)CC(C)(C)C2`: 470 nM, 1100 nM, 77% and 80%.
The matching figures for `CC1(C)CC(=O)c2cc(-c3nc(-c4ccc(Cl)cc4)cs3)c(=O)n(-c3ccccc3C(=O)O)c2C1`: 11000 nM, 4600 nM, 105% and 96%.
Take `CCc1cccc(CC)c1-n1c2c(cc(-c3nc(-c4ccc(Cl)cc4)cs3)c1=O)C(=O)CC(C)(C)C2`: the IC50 in series [1] came to 240 nM; in [3], 690 nM. The inhibition in [8] was found to be 82%; in [9], 89%.
Taken in the same sequence, the figures for `CCc1cccc(CC)c1-n1c(C)c(C(=O)NCCN)cc(-c2nc(-c3ccc(Cl)cc3)cs2)c1=O` were 2000 nM, 380 nM, 89% and 97%.
Regarding `CCc1cccc(CC)c1-n1c(CC2CC2)c(C(=O)N2CCNCC2)cc(-c2nc(-c3ccc(Cl)cc3)cs2)c1=O`, the IC50 in [1] was 49 nM; in series [3] it was 55 nM. Also, the Papp in series [2] turned out to be 43 ×10⁻⁶ cm/s. Further, the inhibition in series [8] worked out at 96%; in [9] it was 107%. In series [4], the t1/2 came out at 17 min. The solubility kinetic at 6 h in series [7] was less than 1 µg/mL.
In the case of `CCc1cccc(C)c1-n1c2c(cc(-c3nc(-c4ccc(Cl)cc4)cs3)c1=O)C(=O)CC(C)(C)C2`, the figures for the IC50 in series [1] and in series [3] were 500 nM and 790 nM, respectively. Moreover, the inhibition in series [8] came out at 86%; in [9] it was 89%.
`CCc1ccccc1-n1c2c(cc(-c3nc(-c4ccc(Cl)cc4)cs3)c1=O)C(=O)CC(C)(C)C2`: the IC50 in series [1] stood at 870 nM; in series [3], 2000 nM. The inhibition in [8] worked out at 83%; in series [9], 91%.
Take `CCc1cccc(CC)c1-n1c(C)c(C(=O)N2CCOCC2)cc(-c2nc(-c3ccc(Cl)cc3)cs2)c1=O`: the IC50 in [1] worked out at 4100 nM; in series [3], 4200 nM. Also, the inhibition turned out to be 71% in series [8] and 82% in [9].
Taken in the same sequence, the figures for `COc1ccc(OC)c(-n2c3c(cc(-c4nc(-c5ccc(Cl)cc5)c[nH]4)c2=O)C(=O)CC(C)(C)C3)c1` were 2500 nM, 2200 nM, 77% and 82%.
On to `CCc1cccc(CC)c1-n1c(C)c(C(=O)NCCO)cc(-c2nc(-c3ccc(Cl)cc3)cs2)c1=O`, for which the results for the IC50 in series [1] and in series [3] were 2000 nM and 420 nM, respectively. For the same molecule, the values for the inhibition in series [8] and in series [9] were 96% and 104%, respectively.
